For one test, the system named is NCI-H1299. Description: Induction of cell cycle arrest in human H1299 cells assessed as reduction in accumulation of cells at S phase at 1 uM after 24 hrs by propidium iodide/RNase staining based flow cytometric analysis (reference value: 24.5%). Set-up: scale not given: the % may be the effect or the level left. Type of test: functional. An outline of the steps:
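A549 and H1299 plated at 5×10^5 cells/mL in 6-well plates, treated after adherence for 24 h. Washed with PBS, fixed overnight in ice-cold 75% ethanol, stained with propidium iodide plus RNase A for 30 min at 37 °C, analysed by flow cytometry for phase distribution. Means ± SD, three independent experiments.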
A general note: A flow cytometer gives signals particle by particle.

For a further test, the system named is A549. Description: Induction of apoptosis in human A549 cells assessed as viable cells at 0.5 uM after 48 hrs by AnnexinV-FITC/PI staining-based flow cytometric analysis (reference value: 88.8%). Type of test: functional. Conditions: A549, 48 h, read-out: Activity.
Test [1] deals with Myosin light chain kinase, smooth muscle (Homo sapiens) (UniProt Q15746). Put plainly: Inhibition of recombinant human MLCK (1425 to 1771 residues) at 1 uM using calmodulin as substrate measured after 40 mins in presence of [gamma33P]ATP by scintillation counting method relative to control.
Chain of Myosin light chain kinase, smooth muscle (Homo sapiens) (Q15746 whole entry, the tested form may be a part): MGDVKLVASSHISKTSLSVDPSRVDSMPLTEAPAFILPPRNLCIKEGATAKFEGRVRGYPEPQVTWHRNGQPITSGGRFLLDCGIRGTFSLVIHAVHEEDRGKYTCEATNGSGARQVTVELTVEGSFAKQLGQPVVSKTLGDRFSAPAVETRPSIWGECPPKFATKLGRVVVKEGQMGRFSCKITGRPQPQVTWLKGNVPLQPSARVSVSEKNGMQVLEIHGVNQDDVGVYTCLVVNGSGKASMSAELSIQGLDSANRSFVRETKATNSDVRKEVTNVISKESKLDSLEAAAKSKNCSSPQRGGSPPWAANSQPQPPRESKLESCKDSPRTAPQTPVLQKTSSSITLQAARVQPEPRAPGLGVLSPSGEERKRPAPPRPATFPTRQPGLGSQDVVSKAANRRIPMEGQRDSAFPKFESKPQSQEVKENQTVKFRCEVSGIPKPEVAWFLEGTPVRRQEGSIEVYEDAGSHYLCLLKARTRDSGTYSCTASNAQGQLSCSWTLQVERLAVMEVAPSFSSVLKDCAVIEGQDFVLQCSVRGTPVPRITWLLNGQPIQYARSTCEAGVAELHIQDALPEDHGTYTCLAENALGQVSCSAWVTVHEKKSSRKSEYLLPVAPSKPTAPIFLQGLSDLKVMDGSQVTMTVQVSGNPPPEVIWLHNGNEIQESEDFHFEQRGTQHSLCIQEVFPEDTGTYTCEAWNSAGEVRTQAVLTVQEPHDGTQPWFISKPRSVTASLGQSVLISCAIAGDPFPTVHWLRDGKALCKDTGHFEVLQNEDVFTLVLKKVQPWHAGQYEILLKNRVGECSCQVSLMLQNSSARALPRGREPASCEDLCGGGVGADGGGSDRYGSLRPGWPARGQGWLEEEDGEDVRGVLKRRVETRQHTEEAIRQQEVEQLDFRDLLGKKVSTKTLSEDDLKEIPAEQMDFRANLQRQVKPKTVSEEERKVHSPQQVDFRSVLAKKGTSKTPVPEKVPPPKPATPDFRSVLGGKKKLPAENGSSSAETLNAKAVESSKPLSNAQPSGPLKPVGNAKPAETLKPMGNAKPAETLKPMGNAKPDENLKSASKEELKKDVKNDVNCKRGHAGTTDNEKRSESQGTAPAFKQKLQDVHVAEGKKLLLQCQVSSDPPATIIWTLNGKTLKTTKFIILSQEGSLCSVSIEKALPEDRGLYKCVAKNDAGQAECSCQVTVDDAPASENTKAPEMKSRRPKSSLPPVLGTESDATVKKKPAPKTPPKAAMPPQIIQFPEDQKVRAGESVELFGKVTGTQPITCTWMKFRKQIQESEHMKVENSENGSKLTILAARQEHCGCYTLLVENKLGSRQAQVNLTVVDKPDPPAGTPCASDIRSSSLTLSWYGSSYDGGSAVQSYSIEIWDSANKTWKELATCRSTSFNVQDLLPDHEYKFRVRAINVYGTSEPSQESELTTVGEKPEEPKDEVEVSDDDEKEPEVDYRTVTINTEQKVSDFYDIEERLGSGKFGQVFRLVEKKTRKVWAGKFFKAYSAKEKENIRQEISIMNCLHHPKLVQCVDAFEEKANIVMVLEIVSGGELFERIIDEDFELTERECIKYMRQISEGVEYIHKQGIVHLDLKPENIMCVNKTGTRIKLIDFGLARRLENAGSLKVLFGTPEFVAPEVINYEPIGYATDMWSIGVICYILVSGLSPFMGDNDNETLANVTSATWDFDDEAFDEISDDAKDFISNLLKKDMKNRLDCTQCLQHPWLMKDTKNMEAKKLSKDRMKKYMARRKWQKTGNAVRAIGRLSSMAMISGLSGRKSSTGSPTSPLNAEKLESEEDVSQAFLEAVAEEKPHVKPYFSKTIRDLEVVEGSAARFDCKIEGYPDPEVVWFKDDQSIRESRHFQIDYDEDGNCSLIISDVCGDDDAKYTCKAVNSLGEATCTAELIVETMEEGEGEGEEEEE
Test [2] concerns the target Ribosomal protein S6 kinase alpha-5 (Homo sapiens) (UniProt O75582). Description: Inhibition of recombinant human MSK1 (2 to end residues) at 1 uM using GRPRTSSFAEGKK as substrate measured after 40 mins in presence of [gamma33P]ATP by scintillation counting method relative to control.
The target in test [3] is Serine/threonine-protein kinase mTOR (Homo sapiens) (UniProt P42345). Put plainly: Inhibition of recombinant full-length human mTOR at 1 uM after 40 mins in presence of [gamma33P]ATP by scintillation counting method relative to control.
The target in test [4] is CDK2/Cyclin A2 (Homo sapiens) (UniProt P24941+P20248). Put plainly: Inhibition of recombinant full-length human CDK2/cyclinA at 1 uM using Histone H1 as substrate measured after 40 mins in presence of [gamma33P]ATP by scintillation counting method relative to control. Type of test: protein-complex assay.
The target of test [5] is Casein kinase I isoform delta (Homo sapiens) (UniProt P48730). Put plainly: Inhibition of recombinant human CK1delta (1 to 294 residues) at 1 uM using KRRRALS(p)VASLPGL as substrate measured after 40 mins in presence of [gamma33P]ATP by scintillation counting method relative to control.
Chain of Casein kinase I isoform delta (Homo sapiens) (P48730 whole entry, looked up, the tested form may be a part, canonical isoform): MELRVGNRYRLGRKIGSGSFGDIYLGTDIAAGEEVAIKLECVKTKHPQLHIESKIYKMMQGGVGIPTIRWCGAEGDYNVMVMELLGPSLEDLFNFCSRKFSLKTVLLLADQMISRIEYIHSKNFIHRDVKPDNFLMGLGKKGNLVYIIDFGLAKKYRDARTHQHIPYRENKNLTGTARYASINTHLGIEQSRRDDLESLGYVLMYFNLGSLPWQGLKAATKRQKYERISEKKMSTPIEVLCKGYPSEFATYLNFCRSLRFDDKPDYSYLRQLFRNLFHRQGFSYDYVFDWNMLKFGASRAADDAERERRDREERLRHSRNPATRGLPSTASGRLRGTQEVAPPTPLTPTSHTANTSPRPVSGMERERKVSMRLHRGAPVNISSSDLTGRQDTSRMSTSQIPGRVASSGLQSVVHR
Test [6] addresses PAS domain-containing serine/threonine-protein kinase (Homo sapiens) (UniProt Q96RG2). Description: Inhibition of recombinant human PASK (995 to end residues) at 1 uM using KKLNRTLSFAEPG as substrate measured after 40 mins in presence of [gamma33P]ATP by scintillation counting method relative to control.
The subject of test [7] is Phosphorylase b kinase gamma catalytic chain, liver/testis isoform (Homo sapiens), P15735 [F290L]. Description: Inhibition of recombinant human PhKG2 F290L mutant (1 to 301 residues) at 1 uM using KKLNRTLSFAEPG as substrate measured after 40 mins in presence of [gamma33P]ATP by scintillation counting method relative to control.
For test [8], the system named is Mast/stem cell growth factor receptor Kit (Homo sapiens), P10721 [V654A]. Put plainly: Inhibition of recombinant human cKit (544 to end residues) V654A mutant at 1 uM using GGMEDIYFEFMGGKKK as substrate measured after 40 mins in presence of [gamma33P]ATP by scintillation counting method relative to control. In a few lines: (§1)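 Single-point inhibition at 1 µM was measured in the Eurofins KinaseProfiler panel. Values are the mean of two independent experiments.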
Chain of Mast/stem cell growth factor receptor Kit (Homo sapiens), P10721 [V654A] (P10721 whole entry V654A): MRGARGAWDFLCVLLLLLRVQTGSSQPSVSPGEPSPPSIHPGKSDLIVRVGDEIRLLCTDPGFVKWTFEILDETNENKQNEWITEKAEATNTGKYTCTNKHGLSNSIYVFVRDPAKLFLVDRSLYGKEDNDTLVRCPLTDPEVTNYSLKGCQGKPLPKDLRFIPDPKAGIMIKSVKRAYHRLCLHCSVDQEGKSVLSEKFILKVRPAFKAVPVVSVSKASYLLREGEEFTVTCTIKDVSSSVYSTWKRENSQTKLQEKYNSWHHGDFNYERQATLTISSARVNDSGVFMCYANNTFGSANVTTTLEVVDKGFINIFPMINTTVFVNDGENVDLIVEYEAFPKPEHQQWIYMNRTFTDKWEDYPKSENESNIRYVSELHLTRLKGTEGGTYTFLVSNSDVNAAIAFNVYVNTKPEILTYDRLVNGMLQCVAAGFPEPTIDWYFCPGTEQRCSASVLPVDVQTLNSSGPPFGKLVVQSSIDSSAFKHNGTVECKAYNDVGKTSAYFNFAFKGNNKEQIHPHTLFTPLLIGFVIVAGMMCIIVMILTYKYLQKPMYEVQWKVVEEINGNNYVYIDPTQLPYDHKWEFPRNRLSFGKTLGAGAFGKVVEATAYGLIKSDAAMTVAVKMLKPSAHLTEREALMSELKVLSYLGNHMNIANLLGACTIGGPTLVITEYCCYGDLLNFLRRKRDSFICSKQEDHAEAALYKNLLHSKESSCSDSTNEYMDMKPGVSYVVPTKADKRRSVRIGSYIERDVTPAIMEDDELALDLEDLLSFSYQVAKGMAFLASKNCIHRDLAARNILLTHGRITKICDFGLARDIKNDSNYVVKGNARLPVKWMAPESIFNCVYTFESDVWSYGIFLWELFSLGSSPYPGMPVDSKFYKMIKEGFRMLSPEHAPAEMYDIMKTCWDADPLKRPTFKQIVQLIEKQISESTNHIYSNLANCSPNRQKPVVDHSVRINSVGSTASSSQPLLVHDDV

The target in test [9] is Death-associated protein kinase 2 (Homo sapiens) (UniProt Q9UIK4). Put plainly: Inhibition of recombinant full-length human DAPK2 at 1 uM using calmodulin as substrate measured after 40 mins in presence of [gamma33P]ATP by scintillation counting method relative to control.
Chain of Death-associated protein kinase 2 (Homo sapiens) (Q9UIK4 whole entry, looked up, the tested form may be a part): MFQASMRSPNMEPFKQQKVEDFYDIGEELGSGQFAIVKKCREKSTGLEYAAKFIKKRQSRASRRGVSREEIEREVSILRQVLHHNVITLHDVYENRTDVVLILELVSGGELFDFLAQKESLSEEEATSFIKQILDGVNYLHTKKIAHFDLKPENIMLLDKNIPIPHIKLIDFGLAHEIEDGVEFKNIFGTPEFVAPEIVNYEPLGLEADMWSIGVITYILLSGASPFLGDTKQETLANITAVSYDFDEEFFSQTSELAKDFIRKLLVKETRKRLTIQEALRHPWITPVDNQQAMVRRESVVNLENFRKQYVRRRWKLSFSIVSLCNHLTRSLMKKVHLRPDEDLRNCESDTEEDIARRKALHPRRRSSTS
For test [10], the target named is Myotonin-protein kinase (Homo sapiens) (UniProt Q09013). Description: Inhibition of recombinant human DMPK (1 to 549 residues) at 1 uM using KKSRGDYMTMQIG as substrate measured after 40 mins in presence of [gamma33P]ATP by scintillation counting method relative to control.
The target in test [11] is Ephrin type-A receptor 8 (Homo sapiens) (UniProt P29322). Put plainly: Inhibition of recombinant human EphA8 (615 to 911 residues) at 1 uM using KTFCGTPEYLAPEVRREPRILSEEEQEMFRDFDYIADWC as substrate measured after 40 mins in presence of [gamma33P]ATP by scintillation counting method relative to control.
Test [12] deals with Ephrin type-B receptor 1 (Homo sapiens) (UniProt P54762). Description: Inhibition of recombinant human EphB1 (564 to end residues) at 1 uM using KVEKIGEGTYGVVYK as substrate measured after 40 mins in presence of [gamma33P]ATP by scintillation counting method relative to control.
Test [13] deals with Protein kinase C eta type (Homo sapiens), P24723 [UNDEFINED MUTATION]. Put plainly: Inhibition of recombinant human PKCeta V108L/G109R/L392Q mutant (2 to end residues) at 1 uM using ERMRPRKRQGSVRRRV as substrate measured after 40 mins in presence of [gamma33P]ATP by scintillation counting method relative to control.
For test [14], the target named is Mitogen-activated protein kinase kinase kinase kinase 1 (Homo sapiens) (UniProt Q92918). Put plainly: Inhibition of recombinant human HPK1 (1 to 346 residues) at 1 uM using myelin basic protein as substrate measured after 40 mins in presence of [gamma33P]ATP by scintillation counting method relative to control.
Chain of Mitogen-activated protein kinase kinase kinase kinase 1 (Homo sapiens) (Q92918 whole entry, looked up, the tested form may be a part): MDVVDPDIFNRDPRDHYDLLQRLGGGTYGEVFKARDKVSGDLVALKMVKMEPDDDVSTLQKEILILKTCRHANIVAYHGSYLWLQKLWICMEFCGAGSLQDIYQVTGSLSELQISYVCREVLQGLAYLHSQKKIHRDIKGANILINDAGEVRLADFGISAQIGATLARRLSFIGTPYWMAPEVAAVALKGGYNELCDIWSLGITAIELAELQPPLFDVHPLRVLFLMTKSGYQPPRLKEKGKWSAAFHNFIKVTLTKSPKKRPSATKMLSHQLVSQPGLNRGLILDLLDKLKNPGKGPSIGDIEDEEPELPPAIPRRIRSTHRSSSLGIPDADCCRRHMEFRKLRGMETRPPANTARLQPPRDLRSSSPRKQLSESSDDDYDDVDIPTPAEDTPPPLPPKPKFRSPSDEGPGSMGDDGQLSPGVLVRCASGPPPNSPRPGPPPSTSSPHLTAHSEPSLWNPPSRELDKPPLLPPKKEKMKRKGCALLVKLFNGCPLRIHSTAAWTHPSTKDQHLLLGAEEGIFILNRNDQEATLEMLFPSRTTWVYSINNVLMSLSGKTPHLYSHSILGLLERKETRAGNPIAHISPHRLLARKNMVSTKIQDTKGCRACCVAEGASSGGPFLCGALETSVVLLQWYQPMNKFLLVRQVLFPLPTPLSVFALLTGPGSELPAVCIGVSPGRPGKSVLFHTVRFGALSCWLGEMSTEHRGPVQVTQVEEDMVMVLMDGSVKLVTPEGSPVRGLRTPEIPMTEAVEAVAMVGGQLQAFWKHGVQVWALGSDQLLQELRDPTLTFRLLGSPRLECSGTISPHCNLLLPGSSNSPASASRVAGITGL
Test [15] addresses Serine/threonine-protein kinase Sgk3 (Homo sapiens) (UniProt Q96BR1). Description: Inhibition of human SGK3 (119 to end residues) at 1 uM using GRPRTSSFAEGKK as substrate measured after 40 mins in presence of [gamma33P]ATP by scintillation counting method relative to control. In a few lines: (§2)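 Percent inhibition of kinase activity at a single compound concentration, measured by the outsourced Eurofins KinaseProfiler panel. Values are the mean of two independent experiments.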

The target of test [16] is SRSF protein kinase 2 (Homo sapiens) (UniProt P78362). Description: Inhibition of human SRPK2 (46 to end residues) at 1 uM using RSRSRSRSRSRSRSR as substrate measured after 40 mins in presence of [gamma33P]ATP by scintillation counting method relative to control. An outline of the steps:
as §2

The target of test [17] is Serine/threonine-protein kinase 25 (Homo sapiens) (UniProt O00506). Description: Inhibition of human STK25 (1 to 308 residues) at 1 uM using RLGRDKYKTLRQIRQ as substrate measured after 40 mins in presence of [gamma33P]ATP by scintillation counting method relative to control. An outline of the steps: as §2
Chain of Serine/threonine-protein kinase 25 (Homo sapiens) (O00506 whole entry, looked up, the tested form may be a part): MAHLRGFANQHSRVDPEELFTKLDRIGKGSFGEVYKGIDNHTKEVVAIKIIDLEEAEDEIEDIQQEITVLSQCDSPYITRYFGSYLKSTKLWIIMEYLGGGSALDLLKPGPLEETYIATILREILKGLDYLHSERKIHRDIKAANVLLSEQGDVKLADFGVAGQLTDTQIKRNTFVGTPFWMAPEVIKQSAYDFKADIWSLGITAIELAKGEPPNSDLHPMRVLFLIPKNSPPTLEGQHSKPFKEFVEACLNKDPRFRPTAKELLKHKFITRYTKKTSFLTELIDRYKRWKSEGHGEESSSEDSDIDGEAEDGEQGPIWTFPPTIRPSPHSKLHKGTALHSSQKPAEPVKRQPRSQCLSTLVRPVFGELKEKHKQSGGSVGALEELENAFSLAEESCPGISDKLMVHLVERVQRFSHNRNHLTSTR
Test [18] deals with Serine/threonine-protein kinase tousled-like 2 (Homo sapiens) (UniProt Q86UE8). Description: Inhibition of human TLK2 (387 to end residues) at 1 uM using casein as substrate measured after 40 mins in presence of [gamma33P]ATP by scintillation counting method relative to control. An outline of the steps:
as §2

The target in test [19] is Death-associated protein kinase 3 (Homo sapiens) (UniProt O43293). Description: Inhibition of recombinant human ZIPK (1 to 290 residues) at 1 uM using KKLNRTLSFAEPG as substrate measured after 40 mins in presence of [gamma33P]ATP by scintillation counting method relative to control. An outline of the steps: as §1

One may read the inhibition as the change of the read-out against control, counted positive when it falls. For the compound `CN(C)C(=O)c1cc2cnc(Nc3ccc(NC(=O)CCCCCCCN=C=S)cc3)nc2n1C1CCCC1`, in the test with NCI-H1299, the Activity turned out to be 11.2%. The viability at 0.5 µM in the test on A549 stood at 78.8%. In addition, the inhibition in [1] is 5%; in [2], 5%; in test [3] it was -1%; in test [4], 58%; in [5], -2%; in test [6], 6%. In addition, the inhibition is 28% in [7]; 11% in test [8]; -8% in [9]; 5% in test [10]; 2% in test [11]; 9% in test [12]. In addition, the inhibition in test [13] was -3%; in test [14] it was 85%; in [15], 4%; in test [16], 4%; in test [17], -2%; in test [18], 8%. In addition, in test [19], the inhibition came to 1%.

For the origin of these results see ChEMBL document CHEMBL4376814, “Novel cyclin-dependent kinase 9 (CDK9) inhibitor with suppression of cancer stemness activity against non-small-cell lung cancer” (Eur J Med Chem, 2019).
